Source: PubChem BioAssay (several laboratories)
Hits are enriched below; roughly 2.1% of the tested compounds scored in any of these assays.
EBI2 block = EBI2 (human) antagonism; hit rate 0.81% among 360,000; EBI2 beta-arrestin recruitment, luminescence, 7a,25-OHC stimulated; inhibition, % at 5 µM; in the data active = inhibition above about 38%;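 note: enzyme fragment complementation signal reports receptor beta-arrestin coupling in cells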
CXCR6 block = blocks human CXCR6 beta-arrestin recruitment; AID 602244; hit rate 0.36% among 360,000; inhibition, % at 20 µM; CHO-K1 PathHunter CXCR6 beta-arrestin, luminescence; O00574; in the data active = inhibition above about 34%, passing the limit was not always enough;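 note: antagonist mode with CXCL16 agonist at 10 nM final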
APJ ag = APJ receptor agonism; P35414; CHO-K1 APJ PathHunter beta-arrestin, luminescence; 0% DMSO wells, 100% apelin; activation, % at 20 µM; hit rate 0.11% among 330,000;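 active = activation more than six SD over the plate average, tested at 20 µM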
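Assay system: CHO-K1 cells stably expressing ProLink-tagged human APJ and arrestin–beta-gal acceptor. Compound dosing: 20 µM single point, 1% DMSO. Times: 16-18 h seeding, 90 min dark compound exposure, 60 min detection. Detection: beta-gal luminescence. Evaluation: APJ–arrestin association signal. Controls: negative DMSO alone, positive Apelin-13 at 10 nM.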
CCR6 antagonist = antagonists of human CCR6 receptor | P51684 | CHO-K1 CCR6 PathHunter beta-arrestin, luminescence, CCL20-stimulated | inhibition, % at 20 µM | hit rate 0.49% among 340,000;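 active = compounds whose inhibition of the agonist-driven luminescence signal at 20 µM reaches about 50%, limit read from the data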;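 note: cells stimulated with CCL20 at 14 nM final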
Target sequence (P51684 whole entry, looked up): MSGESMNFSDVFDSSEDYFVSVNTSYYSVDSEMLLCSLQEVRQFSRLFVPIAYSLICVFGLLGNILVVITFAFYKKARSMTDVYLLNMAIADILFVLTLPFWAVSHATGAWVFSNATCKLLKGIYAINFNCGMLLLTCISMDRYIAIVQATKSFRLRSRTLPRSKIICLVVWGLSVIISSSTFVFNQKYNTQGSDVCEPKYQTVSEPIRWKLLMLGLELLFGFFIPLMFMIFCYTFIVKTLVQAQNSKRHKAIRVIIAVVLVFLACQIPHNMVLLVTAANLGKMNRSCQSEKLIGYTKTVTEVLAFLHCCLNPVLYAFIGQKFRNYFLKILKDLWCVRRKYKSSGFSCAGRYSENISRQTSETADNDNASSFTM
APJ antag = blocks the human apelin receptor APJ. P35414. CHO-K1 APJ beta-arrestin complementation, luminescence. inhibition, % at 20 µM. hit rate 0.32% among 330,000;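 active = inhibition above about 40% at 20 µM, limit read from the data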;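 note: cells challenged with 10 nM apelin-13 agonist together with compound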
HTR2A ag = activates the mouse 5-HT2A serotonin receptor | P35363 | CHO-K1 mHTR2A beta-arrestin complementation, luminescence; percent of 30 µM serotonin response | activation, % at 7.6 µM | hit rate 0.66% among 360,000 | AID 624169;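 active = activation above a run cutoff, the mean activation of all tested compounds plus 3 SD, cut at about 14% in these data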
Large screens that a line does not name were inactive.

O=C(Nc1ccc(Cl)c(S(=O)(=O)N2CCCC2)c1)c1nn(CCO)c(=O)c2ccccc12	none
CCc1nnc(NC(=O)c2ccncc2)s1	none
COc1cc(C[C@@H]2C(=O)OC[C@H]2Cc2ccc(OC)c(OC)c2)ccc1O	HTR2A ag 16
CC(C)(C)C1=CC(=Nc2ccccc2N)C=C(C(C)(C)C)C1=O	CCR6 antagonist 67.4
CCN(CC)CCn1c(NC(=O)c2ccccc2O)nc2ccccc21	CXCR6 block 57 (no result: CCR6 antagonist)
CN(Cc1ccccc1)C(=O)c1[nH]cnc1C(=O)N[C@@H](Cc1ccccc1)C(=O)OCc1ccccc1	HTR2A ag 23
COc1ccccc1N=Cc1c(C)[nH]n(-c2ccc(C)cc2C)c1=O	none
COc1ccc(OC)c(S(=O)(=O)ON2C(=O)c3ccccc3C2=O)c1	CCR6 antagonist 57
Cc1ccc(NC(=O)COC(=O)C2CCC2)cc1S(=O)(=O)N1CCOCC1	none
N#Cc1ccc(Nc2nc(-c3ccc(O)cc3O)cs2)cc1C(F)(F)F	EBI2 block 56
CN(/N=C/c1cc(Br)cc(Br)c1O)c1cccc(C(F)(F)F)n1	CXCR6 block 58.5 (no result: CCR6 antagonist)
Cc1cccc(N2CCN(C(=O)c3c(Cl)cnn3C)CC2)c1C	none
O=[N+]([O-])c1ccc(/C=N/n2c(C3CCCCC3)n[nH]c2=S)cc1	CCR6 antagonist 56
CC(=O)c1c(C)[nH]c(C(=O)Nc2ccc(Cl)cc2)c1C	none
O=S(=O)(O)c1cccc2c(N=Nc3ccc(O)c4ncccc34)cccc12	CXCR6 block 36.8 (no result: APJ ag, CCR6 antagonist, APJ antag)
O=C(N/N=C/c1cc([N+](=O)[O-])ccc1O)C1CC1	EBI2 block 61.5
COC(=O)Nc1ccc(S(=O)(=O)NC2CCCCC2)cc1	none
CCOC(=O)N1CC=C2C(C#N)=C(N)C(C#N)(C#N)[C@H](c3ccc(OCC)c(OCC)c3)[C@H]2C1	none
O=C(NCc1ccc(Cl)s1)C1CCC(=O)N(CCc2cccc(F)c2)C1 (centres undefined)	none
COc1ccc(N2CCN(C(CNS(=O)(=O)c3cc(F)ccc3F)c3cccnc3)CC2)cc1 (centres undefined)	none
COc1cc(/C=C2\SC(=S)N(NC(C)=O)C2=O)ccc1OC(=O)c1ccco1	none
CCc1ccc2c(c1)/C(=N/N(C)C(=S)NC)C(=O)N2	none
CC(CN1CCN(C/C=C/c2ccccc2)CC1)c1ccccc1 (centres undefined)	none
N#C/C(N=Nc1ccccc1O)=N\Nc1ccccc1O	CCR6 antagonist 71.2
O=C(CNC(=O)c1cccs1)N/N=C/c1ccccc1[N+](=O)[O-]	none
c1ccc(N=NC2=NN(c3ccccc3)CS2)cc1	CXCR6 block 42 (no result: APJ ag, CCR6 antagonist, APJ antag)
COc1ccc(CCNC(=O)CCc2ccc(OC)cc2)cc1	none
O=C(CCCOc1ccc(Cl)cc1Cl)NC(Cc1ccccc1)C(=O)O (centres undefined)	none (no result: APJ ag, APJ antag)
CC1CCN(C(=O)c2ccc3c(c2NCCO)C(=O)c2ccccc2C3=O)CC1	EBI2 block 46
Cc1ccccc1N1CCN(S(=O)(=O)C[C@]23CCC(CC2NC(=O)[C@@H](N)CCS(C)(=O)=O)C3(C)C)CC1 (some centres undefined)	none
CCOC(=O)C(=Cc1ccc(OCc2ccc([N+](=O)[O-])cc2)c(OC)c1)C(=O)OCC	EBI2 block 54
CCCn1nnc(NC(=S)NC(=O)c2ccc(-c3ccc(Br)cc3)o2)n1	CCR6 antagonist 58.7
